{"data": "Experimental data collected from several papers", "target": "Serine/threonine-protein kinase NLK (NLK, Homo sapiens, UniProt Q9UBE8)", "Residues used in one study (Q9UBE8 1-527)": "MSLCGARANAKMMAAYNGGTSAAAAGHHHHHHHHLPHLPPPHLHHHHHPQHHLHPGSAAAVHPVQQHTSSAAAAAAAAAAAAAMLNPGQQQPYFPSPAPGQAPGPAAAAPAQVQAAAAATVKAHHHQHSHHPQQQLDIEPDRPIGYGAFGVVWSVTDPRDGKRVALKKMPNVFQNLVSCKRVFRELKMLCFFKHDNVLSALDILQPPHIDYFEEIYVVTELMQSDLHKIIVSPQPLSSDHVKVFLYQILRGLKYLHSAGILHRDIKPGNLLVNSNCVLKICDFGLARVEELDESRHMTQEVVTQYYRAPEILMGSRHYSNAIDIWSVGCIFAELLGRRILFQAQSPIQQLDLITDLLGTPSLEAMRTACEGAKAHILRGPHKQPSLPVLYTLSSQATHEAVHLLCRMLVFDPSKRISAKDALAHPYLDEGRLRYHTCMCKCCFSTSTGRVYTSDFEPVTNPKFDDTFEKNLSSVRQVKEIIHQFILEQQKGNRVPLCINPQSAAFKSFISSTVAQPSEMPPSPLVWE", "note": "Lines come from different studies, so protocols differ."}
{"SMILES": "O=C(NCCCC1CCCCC1)c1ccc(CNC(=O)c2cnn(-c3ccccc3)c2C(F)(F)F)cc1", "test": "cell-free assay, competition with immobilised ligand", "setting": "0.1 µM", "measurement": "remaining binding", "value": "100%"}
{"SMILES": "CCCOc1ccc(OC)c(F)c1C(=O)c1ccc(C(=O)N[C@@H]2CNC[C@H]2NC(=O)c2ccc3[nH]ncc3c2)cc1", "test": "enzyme activity, inhibitor", "setting": "10 µM", "measurement": "remaining activity", "value": "59%"}
{"SMILES": "CSc1cccnc1N1CCN(Cc2nc3ccccc3[nH]2)CC1", "test": "binding, competition with immobilised ligand", "setting": "1 µM", "measurement": "remaining binding", "value": "100%"}
{"SMILES": "Cc1sc(C(=O)NC2COC2)cc1-n1cc(NC(=O)Nc2c(F)cccc2Cl)cn1", "test": "enzyme activity, inhibitor", "setting": "10 µM", "measurement": "remaining activity", "value": "85.2%"}
{"SMILES": "CNC(=O)Nc1ccc2c(c1)CC[C@@]21OC(=O)N(CC(=O)N(Cc2ccc(F)cc2)[C@@H](C)C(F)(F)F)C1=O", "test": "binding, competition with immobilised ligand", "setting": "1 µM", "measurement": "remaining binding", "value": "82%"}
{"SMILES": "Cn1cncc1C1=CN(c2ncnc3[nH]cnc23)CCS1", "test": "enzyme activity, inhibitor, radiometric", "setting": "50 nM", "measurement": "inhibition", "value": "19.6%"}
{"SMILES": "CCCS(=O)(=O)Nc1ccc(F)c(C(=O)c2c[nH]c3ncc(-c4ccc(Cl)cc4)cc23)c1F", "test": "enzyme activity, inhibitor", "setting": "1 µM", "measurement": "inhibition", "value": "< 10%"}
{"SMILES": "O=C1NC(=O)c2cc(Nc3ccc(F)cc3)c(Nc3ccc(F)cc3)cc21", "test": "cell-free assay", "setting": "0.5 µM", "measurement": "remaining signal", "value": "103%"}
{"SMILES": "Cc1ccc(NC(=O)c2ccc(C)c(C(F)(F)F)c2)cc1C#Cc1nn(C2CCC(O)CC2)c2ncnc(N)c12 (stereo not shown)", "test": "cell-free assay", "setting": "10 µM", "measurement": "remaining signal", "value": "82%"}
{"SMILES": "Fc1cccc(-n2cnc3c(NCc4nc5c(F)c(F)ccc5[nH]4)nc(N4CCOCC4)nc32)c1", "test": "binding, competition with immobilised ligand", "setting": "10 µM", "measurement": "binding vs control", "value": "98%"}
{"SMILES": "CC(C)(C)c1nc2c(s1)c1nc(N)ncc1c1ccc(NS(=O)(=O)c3c(F)cccc3F)c(F)c12", "test": "enzyme activity, inhibitor, radiometric", "setting": "1 µM", "measurement": "remaining activity", "value": "91%"}
{"SMILES": "CNC(=O)c1cc(Oc2ccc(NC(=O)Nc3ccc(Cl)c(C(F)(F)F)c3)cc2)ccn1", "test": "enzyme activity, inhibitor", "setting": "0.3 µM", "measurement": "inhibition", "value": "-5%"}
{"SMILES": "O=S(=O)(NC1CCC(c2cc(F)ccc2F)(S(=O)(=O)c2ccc(Cl)cc2)CC1)C(F)(F)F (stereo not shown)", "test": "cell-free assay, competition with immobilised ligand", "setting": "1 µM", "measurement": "remaining binding", "value": "100%"}
{"SMILES": "Cc1ccc(Nc2nccc(N(C)c3ccc4c(C)n(C)nc4c3)n2)cc1S(N)(=O)=O", "test": "enzyme activity, inhibitor", "setting": "10 µM", "measurement": "inhibition", "value": "67%"}
{"SMILES": "O=C1Nc2ccc(Cl)cc2C1=Cc1cc(Cl)c(O)c(Cl)c1", "test": "cell-free assay", "setting": "0.5 µM", "measurement": "remaining signal", "value": "38.9%"}
{"SMILES": "O=C(Nc1cnn(-c2csc(C(=O)NC3COC3)c2)c1)Nc1c(F)cccc1Cl", "test": "enzyme activity, inhibitor", "setting": "5 µM", "measurement": "remaining activity", "value": "87.4%"}
{"SMILES": "CCN(CC)CCNC(=O)c1c(C)[nH]c(/C=C2\\C(=O)Nc3ccc(F)cc32)c1C", "test": "enzyme activity, inhibitor", "setting": "10 µM", "measurement": "inhibition", "value": "7%"}
{"SMILES": "CC(=O)C1=C(C)N(c2cccc(C(F)(F)F)c2)C(=O)N[C@@H]1c1ccc(C#N)nc1", "test": "cell-free assay, competition with immobilised ligand", "setting": "1 µM", "measurement": "remaining binding", "value": "93%"}
{"SMILES": "CC(C)(O)[C@H]1CC[C@H](Nc2ccc3ncc(-c4cccc(C(F)(F)F)c4)n3n2)CC1", "test": "enzyme activity, inhibitor", "setting": "1 µM", "measurement": "remaining activity", "value": "93.3%"}
